Reference: ChEMBL document CHEMBL1152630, “Synthesis and evaluation of benzo[b]thiophene derivatives as inhibitors of alkaline phosphatases” (Bioorg Med Chem, 2009)
Counter-ions that a name gives are not always drawn.

Key:
[1] = molecular target: Intestinal-type alkaline phosphatase (Bos taurus) (UniProt P19111); assay: Inhibition of bovine intestinal alkaline phosphatase assessed as residual enzyme activity at 0.1 mM in presence of 1% DMSO at pH 10.4 at 37 degC relative to untreated control
How it was run: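 Screening in 25 mM piperazine, 25 mM glycylglycine, 5 mM MgCl2, 5 µM ZnCl2, pH 10.4, 37 °C. BIAP (0.1–0.3 µg/mL) preincubated 10 min with 0.1 mM compound (final DMSO 1% v/v), no substrate. Reaction started with 0.05 mM pNPP; read at 420 nm (ε 18.6 cm⁻¹ mM⁻¹). Activity given relative to inhibitor-free control; sample-to-sample error 5%.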

[2] = species on record: Sus scrofa; assay: Inhibition of porcine kidney tissue non-specific alkaline phosphatase assessed as residual enzyme activity at 0.4 mM in presence of 4% DMSO at pH 10.4 at 37 degC relative to untreated control
[3] = Inhibition of porcine kidney tissue non-specific alkaline phosphatase at pH 7.8 at 37 degC; set-up: species or system Sus scrofa
[4] = species on record: Sus scrofa; assay: Inhibition of porcine kidney tissue non-specific alkaline phosphatase assessed as residual enzyme activity at 0.4 mM in presence of 1% DMSO at pH 10.4 at 37 degC relative to untreated control

Sequence of Intestinal-type alkaline phosphatase (Bos taurus) (P19111 20-506 limits assumed): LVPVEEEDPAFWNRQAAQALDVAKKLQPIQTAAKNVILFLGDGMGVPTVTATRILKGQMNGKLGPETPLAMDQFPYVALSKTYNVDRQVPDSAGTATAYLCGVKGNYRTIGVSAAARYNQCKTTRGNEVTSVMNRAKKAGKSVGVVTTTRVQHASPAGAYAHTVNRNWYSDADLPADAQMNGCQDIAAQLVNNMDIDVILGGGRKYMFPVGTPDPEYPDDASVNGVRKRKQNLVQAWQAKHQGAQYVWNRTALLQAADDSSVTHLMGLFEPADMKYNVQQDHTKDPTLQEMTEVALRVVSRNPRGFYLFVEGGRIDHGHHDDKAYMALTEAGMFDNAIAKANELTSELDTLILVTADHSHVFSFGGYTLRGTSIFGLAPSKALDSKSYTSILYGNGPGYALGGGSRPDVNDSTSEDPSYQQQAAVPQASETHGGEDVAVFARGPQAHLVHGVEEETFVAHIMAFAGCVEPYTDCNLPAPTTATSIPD

Activity [1] [%] | Activity [2] [%] | Ki [3] [µM] | Activity [4] [%] | Compound
40 | 96 |  |  | COc1ccc(C(=O)c2csc3ccccc23)cc1
105 | 94 |  |  | COc1ccc(-c2sc3ccccc3c2Oc2ccccc2)cc1
113 | 100 |  |  | CC(C)(C)c1ccc(Oc2csc3ccccc23)cc1
129 | 101 |  |  | COc1cc(Oc2csc3ccccc23)cc(OC)c1OC
117 | 111 |  |  | COc1ccc(-c2sc3ccccc3c2C(=O)c2ccccc2OC)c([N+](=O)[O-])c1
103 | 103 |  |  | COc1ccc(-c2sc3ccccc3c2CN)c(N)c1
90 | 93 |  |  | COc1csc2ccccc12
105 | 83 |  |  | NCc1ccc(Oc2csc3ccccc23)cc1
96 | 82 |  |  | COc1ccc(Oc2csc3ccccc23)cc1
107 | 101 |  |  | COc1ccc(C(=O)c2c(-c3ccccc3[N+](=O)[O-])sc3ccccc23)cc1
116 | 100 |  |  | COc1cccc(C(=O)c2c(-c3ccc(OC)cc3[N+](=O)[O-])sc3ccccc23)c1
73 | 96 |  |  | COc1c(-c2ccccc2C)sc2ccccc12

Second part, the compound before the results:

Compound | Activity [1] [%] | Activity [2] [%] | Ki [3] [µM] | Activity [4] [%]
C1=CN2CC(c3csc4ccccc34)N=C2S1 (centres undefined) | 99 | 11 | 85 | 
O=[N+]([O-])c1cc(Cl)ccc1-c1cc2ccccc2s1 | 107 | 93 |  | 
Oc1ccccc1N1CCN(c2csc3ccccc23)CC1 | 49 | 109 |  | 
O=Cc1csc2ccccc12 | 120 | 85 |  | 
O=Cc1c(-c2ccccc2)sc2ccccc12 | 41 | 77 |  | 
c1ccc([C@H]2CN3CCSC3=N2)cc1 [LEVAMISOLE HYDROCHLORIDE] | 99 | 10 | 93 | 
c1ccc2c(C3CN4CCSC4=N3)csc2c1 (centres undefined) | 100 | 19 | 135 | 
COc1cc(-c2sc3ccccc3c2C#N)cc(OC)c1OC | 88 | 91 |  | 
Cc1ccc(-c2cc3ccccc3s2)c(N)c1 | 107 | 93 |  | 
c1ccc(-c2sc3ccccc3c2N2CCCCC2)cc1 | 99 | 81 |  | 
Cc1ccc(-c2cc3ccccc3s2)c([N+](=O)[O-])c1 | 127 | 97 |  | 
N#Cc1c(-c2ccc3ccccc3c2)sc2ccccc12 | 18 | 99 |  | 
[O-][s+]1cc(N2CCOCC2)c2ccccc21 (centres undefined) | 97 | 111 |  | 
Clc1cccc(-c2cc3ccccc3s2)c1 | 95 | 96 |  | 
N#Cc1ccccc1-c1sc2ccccc2c1N1CCOCC1 | 107 | 93 |  | 
NCc1c(-c2cccnc2)sc2ccccc12 | 105 | 111 |  | 
O=[N+]([O-])c1ccccc1-c1sc2ccccc2c1-c1ccccc1[N+](=O)[O-] | 108 | 88 |  | 
FC(F)(F)COc1cc2ccccc2s1 | 116 | 100 |  | 
[O-][s+]1cc(N2CCCCC2)c2ccccc21 (centres undefined) | 110 | 101 |  | 
c1ccc(Oc2c(-c3ccccc3)sc3ccccc23)cc1 | 104 | 91 |  | 
[O-][s+]1cc(Oc2ccccc2)c2ccccc21 (centres undefined) | 102 | 104 |  | 
N#Cc1ccccc1-c1sc2ccccc2c1C=O | 110 | 79 |  | 
COc1ccc(Oc2c(-c3ccccc3C#N)sc3ccccc23)c(OC)c1OC | 121 | 106 |  | 
FC(F)c1c(-c2cccnc2)sc2ccccc12 | 103 |  |  | 79
CN1CCN(c2c[s+]([O-])c3ccccc23)CC1 (centres undefined) | 102 | 95 |  | 
O=Cc1c(-c2cccnc2)sc2ccccc12 | 119 | 93 |  | 
